Test results from ChEMBL document CHEMBL3593217, “Synthesis and bioactivity of a Goralatide analog with antileukemic activity” (Bioorg Med Chem, 2015).
Calls of active or inactive are those of the source. The rule behind the calls is not given here. Peptide text beside a SMILES is read from it. * marks the point of attachment. Cbz = O=C(OCc1ccccc1)*; OBn = c1ccc(CO*)cc1; OtBu = CC(C)(C)O*; tBu = CC(C)(C)*

Assays:
U-251 = experiment: Cytotoxicity against human U251 cells assessed as reduction of clonogenicity at 10 uM after 1 to 2 weeks by crystal violet staining; format: functional, cell-based
Method in brief: (§1)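 Clonogenic survival: 1000 cells plated per well, then grown with or without peptide for 1–2 weeks before colonies were scored. Peptide stock was 25 mM in DMSO.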

HEK-293T = experiment: Cytotoxicity against human 293T cells assessed as reduction of clonogenicity at 10 uM after 1 to 2 weeks by crystal violet staining; format: cell-based; method in brief: as §1
HL-60 [1] = experiment: Cytotoxicity against human HL60 cells assessed as cell viability at 1 to 100 uM after 24 hrs by MTT assay; format: functional, cell-based
Method in brief: (§2)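 Cells exposed to peptide at a range of concentrations for 24 h, with DMSO as negative control. Tetrazolium (MTS-type) viability reagent added, then 1–2 h at 37 °C. Read-out is OD at 490 nm. Run in triplicate; significance by Student's t-test against untreated and DMSO-treated cells. Peptide stock was 25 mM in DMSO, stored at −20 °C.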

NALM-6 [2] = experiment: Cytotoxicity against human NALM6 cells assessed as cell viability at 1 to 100 uM after 24 hrs by MTT assay; format: functional, cell-based; method in brief: as §2
HEL [3] = experiment: Cytotoxicity against human HEL cells assessed as cell viability at 1 to 100 uM after 24 hrs by MTT assay; format: functional, cell-based; method in brief: as §2
HL-60 [4] = experiment: Cytotoxicity against human HL60 cells assessed as cell viability after 24 hrs by MTT assay; format: functional, cell-based; method in brief: as §2
HUVEC = experiment: Cytotoxicity against human HUVEC cells assessed as cell viability after 24 hrs by MTT assay; format: cell-based; method in brief: as §2
[5] = Chemical stability of the compound in DMSO after 7 days; format: physicochemical; details: 168 h
Method in brief: (§3)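 Peptide kept in organic solvent (DMSO, CDCl₃ or MeOH) and watched for decomposition, read at 12 h and at 7 days.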

[6] = Chemical stability of the compound in CDCl3 after 7 days; format: physicochemical; details: 168 h; method in brief: as §3
[7] = Chemical stability of the compound in MeOH after 7 days; format: physicochemical; details: 168 h; method in brief: as §3
[8] = Half life in human plasma; format: ADME, cell-free
HL-60 [9] = experiment: Cytotoxicity against human HL60 cells assessed as cell viability at 50 uM after 24 hrs by MTT assay; format: functional, cell-based; method in brief: as §2
NALM-6 [10] = experiment: Cytotoxicity against human NALM6 cells assessed as cell viability at 50 uM after 24 hrs by MTT assay; format: functional, cell-based; method in brief: as §2
HEL [11] = experiment: Cytotoxicity against human HEL cells assessed as cell viability at 50 uM after 24 hrs by MTT assay; format: functional, cell-based; method in brief: as §2
[12] = Chemical stability of the compound in DMSO after 12 hrs; format: physicochemical; method in brief: as §3
[13] = Chemical stability of the compound in CDCl3 after 12 hrs; format: physicochemical; method in brief: as §3
[14] = Chemical stability of the compound in MeOH after 12 hrs; format: physicochemical; method in brief: as §3

| Stability [5] | Stability [6] | Stability [7] | half-life [8] [min] | Stability [12] | Stability [13] | Stability [14] | Structure (SMILES) | Activity (U-251) | Activity (HEK-293T) | Activity (HL-60 [1]) | Activity (NALM-6 [2]) | Activity (HEL [3]) | Activity (HL-60 [4]) | Activity (HUVEC) | inhibition (HL-60 [9]) | inhibition (NALM-6 [10]) | inhibition (HEL [11]) |
| --- | --- | --- | --- | --- | --- | --- | --- | --- | --- | --- | --- | --- | --- | --- | --- | --- | --- |
| Stable | Stable | Stable |  |  |  |  | CC(=O)N[C@@H](COC(C)(C)C)C(=O)N[C@@H](CC(=O)OC(C)(C)C)C(=O)N[C@@H](CCCCNC(=O)OCc1ccccc1)C(=O)N1CCC[C@H]1C(=O)OCc1ccccc1 (Ac-S(tBu)D(OtBu)K(Cbz)P-OBn) | Active | Toxic | Active | Active | Active | Dose-dependent effect | Dose-dependent effect |  |  |  |
|  |  |  | 4.5 | Unstable | Unstable | Unstable | CC(=O)N[C@@H](CO)C(=O)N[C@@H](CC(=O)O)C(=O)N[C@@H](CCCCN)C(=O)N1CCC[C@H]1C(=O)O [GORALATIDE] (Ac-SDKP-OH) |  |  |  |  |  |  |  | inactive | inactive | inactive |
